Assay type in all cases: functional
Experiment [1] has as its system Abutilon theophrasti. In words: Herbicidal activity against Abutilon theophrasti (velvetleaf) at 40 g/hm2 postemergent application after 2 weeks. An outline of the steps:
(§1)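 Seedlings grown 14 days in the greenhouse; plants uniform in size and stage were chosen. Test compound in acetone sprayed post-emergence at a carrier volume equivalent to 187 L/ha. Plants returned to the greenhouse and watered; untreated plants served as control. Each species scored visually two weeks after application on a 0–100 scale (0 no activity, 100 total control).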

The subject of experiment [2] is Abutilon theophrasti. In words: Herbicidal activity against Abutilon theophrasti (velvetleaf) at 200 g/hm2 postemergent application after 2 weeks. An outline of the steps: as §1
In experiment [3] the test system is Abutilon theophrasti. In words: Herbicidal activity against Abutilon theophrasti (velvetleaf) at 1000 g/hm2 postemergent application after 2 weeks. The essentials:
as §1

Experiment [4] concerns Digitaria sanguinalis. In words: Herbicidal activity against Digitaria sanguinalis (hairy crabgrass) at 200 g/hm2 postemergent application after 2 weeks. An outline of the steps: as §1
Experiment [5] relates to Digitaria sanguinalis. The experiment is described as follows: Herbicidal activity against Digitaria sanguinalis (hairy crabgrass) at 40 g/hm2 postemergent application after 2 weeks. An outline of the steps: as §1
For experiment [6], the system named is Digitaria sanguinalis. The experiment is described as follows: Herbicidal activity against Digitaria sanguinalis (hairy crabgrass) at 1000 g/hm2 postemergent application after 2 weeks. The essentials:
as §1

Experiment [7] relates to Echinochloa crus-galli. The experiment is described as follows: Herbicidal activity against Echinochloa crus-galli (barnyard grass) at 40 g/hm2 postemergent application after 2 weeks. The essentials:
as §1

For experiment [8], the system named is Echinochloa crus-galli. In words: Herbicidal activity against Echinochloa crus-galli (barnyard grass) at 200 g/hm2 postemergent application after 2 weeks. The essentials: as §1
The subject of experiment [9] is Echinochloa crus-galli. The experiment is described as follows: Herbicidal activity against Echinochloa crus-galli (barnyard grass) at 1000 g/hm2 postemergent application after 2 weeks. An outline of the steps:
as §1

Consider `C=C(C(=O)OCC)C(C)OC(=O)c1cc(Oc2ccc(C(F)(F)F)cc2Cl)ccc1Cl` (stereo not drawn), for which the Activity with Abutilon theophrasti [1] came to 5%; in the experiment with Abutilon theophrasti [2], 75%; in the experiment on Abutilon theophrasti [3], 100%; with Digitaria sanguinalis [4], 35%; in the experiment with Digitaria sanguinalis [5], 0%; in the experiment on Digitaria sanguinalis [6] it was 40%. Also, the Activity amounted to 0% in the experiment on Echinochloa crus-galli [7], 20% in the experiment on Echinochloa crus-galli [8] and 95% in the experiment on Echinochloa crus-galli [9].
On to `COC(=O)/C=C(\C)OC(=O)c1cc(Oc2ccc(C(F)(F)F)cc2Cl)ccc1[N+](=O)[O-]`, for which the Activity in the experiment with Abutilon theophrasti [1] amounted to 25%; in the experiment on Abutilon theophrasti [2], 75%; in the experiment with Abutilon theophrasti [3], 100%; in the experiment on Digitaria sanguinalis [4], 80%; with Digitaria sanguinalis [5], 5%; in the experiment with Digitaria sanguinalis [6] it was 95%. The Activity stood at 15% in the experiment on Echinochloa crus-galli [7], 50% with Echinochloa crus-galli [8] and 80% with Echinochloa crus-galli [9].
As for `C=C(C(=O)OCC)C(C)OC(=O)c1cc(Oc2ccc(C(F)(F)F)cc2Cl)ccc1[N+](=O)[O-]` (stereo not drawn), the Activity turned out to be 5% in the experiment with Abutilon theophrasti [1]; 50% in the experiment with Abutilon theophrasti [2]; 100% in the experiment with Abutilon theophrasti [3]; 70% in the experiment on Digitaria sanguinalis [4]; 25% in the experiment with Digitaria sanguinalis [5]; 90% with Digitaria sanguinalis [6]. The Activity in the experiment with Echinochloa crus-galli [7] was found to be 10%; in the experiment on Echinochloa crus-galli [8], 20%; with Echinochloa crus-galli [9], 30%.
On to `C=C(COC(=O)c1cc(Oc2ccc(C(F)(F)F)cc2Cl)ccc1Cl)C(=O)OCC`, for which the Activity was 30% with Abutilon theophrasti [1]; 100% in the experiment on Abutilon theophrasti [2]; 100% with Abutilon theophrasti [3]; 70% in the experiment on Digitaria sanguinalis [4]; 40% in the experiment with Digitaria sanguinalis [5]; 95% in the experiment with Digitaria sanguinalis [6]. Moreover, the Activity in the experiment with Echinochloa crus-galli [7] stood at 10%; in the experiment with Echinochloa crus-galli [8] it was 20%; with Echinochloa crus-galli [9] it was 90%.
As to `CCC/C(=C\C(=O)OCC)OC(=O)c1cc(Oc2ccc(C(F)(F)F)cc2Cl)ccc1[N+](=O)[O-]`, the Activity in the experiment with Abutilon theophrasti [2] is 0%; with Abutilon theophrasti [3], 0%; in the experiment on Digitaria sanguinalis [4] it was 5%; in the experiment on Digitaria sanguinalis [6], 15%; with Echinochloa crus-galli [8] it was 5%; in the experiment on Echinochloa crus-galli [9] it was 35%.
Regarding `CC/C(=C\C(=O)OC)OC(=O)c1cc(Oc2ccc(C(F)(F)F)cc2Cl)ccc1[N+](=O)[O-]`, the Activity came to 0% in the experiment with Abutilon theophrasti [2]; 10% in the experiment with Abutilon theophrasti [3]; 5% with Digitaria sanguinalis [4]; 15% with Digitaria sanguinalis [6]; 0% with Echinochloa crus-galli [8]; 35% with Echinochloa crus-galli [9].
As to `CCOC(=O)/C=C(\C)OC(=O)c1cc(Oc2ccc(C(F)(F)F)cc2Cl)ccc1[N+](=O)[O-]`, the Activity in the experiment with Abutilon theophrasti [1] turned out to be 10%; in the experiment with Abutilon theophrasti [2] it was 85%; in the experiment on Abutilon theophrasti [3] it was 100%; with Digitaria sanguinalis [4], 90%; in the experiment on Digitaria sanguinalis [5], 80%; with Digitaria sanguinalis [6] it was 98%. The Activity with Echinochloa crus-galli [7] amounted to 10%; in the experiment with Echinochloa crus-galli [8] it was 40%; in the experiment on Echinochloa crus-galli [9], 60%.
Take `C=C(COC(=O)c1cc(Oc2ccc(C(F)(F)F)cc2Cl)ccc1Cl)C(=O)OCCC`: the Activity was 20% in the experiment on Abutilon theophrasti [1]; 100% in the experiment with Abutilon theophrasti [2]; 100% in the experiment on Abutilon theophrasti [3]; 30% in the experiment with Digitaria sanguinalis [4]; 10% in the experiment with Digitaria sanguinalis [5]; 35% in the experiment with Digitaria sanguinalis [6]. Besides, the figures for the Activity in the experiment on Echinochloa crus-galli [7], with Echinochloa crus-galli [8] and with Echinochloa crus-galli [9] were 5%, 10% and 75%, respectively.
For `C=C(COC(=O)c1cc(Oc2ccc(C(F)(F)F)cc2Cl)ccc1Cl)C(=O)OC`, the Activity in the experiment on Abutilon theophrasti [1] was 10%; with Abutilon theophrasti [2], 98%; with Abutilon theophrasti [3] it was 100%; with Digitaria sanguinalis [4] it was 25%; in the experiment on Digitaria sanguinalis [5] it was 10%; in the experiment on Digitaria sanguinalis [6] it was 30%. Moreover, the Activity in the experiment with Echinochloa crus-galli [7] is reported as 5%; with Echinochloa crus-galli [8], 15%; in the experiment with Echinochloa crus-galli [9], 75%.
Regarding `CCOC(=O)/C=C(\C)COC(=O)c1cc(Oc2ccc(C(F)(F)F)cc2Cl)ccc1[N+](=O)[O-]`, the Activity in the experiment with Abutilon theophrasti [1] was determined as 90%; in the experiment with Abutilon theophrasti [2], 100%; in the experiment on Abutilon theophrasti [3], 100%; in the experiment on Digitaria sanguinalis [4], 10%; in the experiment with Digitaria sanguinalis [5], 10%; in the experiment with Digitaria sanguinalis [6], 20%. Further, the Activity stood at 5% in the experiment with Echinochloa crus-galli [7], 20% in the experiment on Echinochloa crus-galli [8] and 35% with Echinochloa crus-galli [9].
Regarding `CCOC(=O)/C(C)=C(\C)OC(=O)c1cc(Oc2ccc(C(F)(F)F)cc2Cl)ccc1[N+](=O)[O-]`, the Activity came to 0% in the experiment on Abutilon theophrasti [1]; 35% in the experiment with Abutilon theophrasti [2]; 100% with Abutilon theophrasti [3]; 50% with Digitaria sanguinalis [4]; 20% with Digitaria sanguinalis [5]; 55% in the experiment on Digitaria sanguinalis [6]. The figures for the Activity in the experiment on Echinochloa crus-galli [7], with Echinochloa crus-galli [8] and with Echinochloa crus-galli [9] were 10%, 15% and 25%, respectively.
Regarding `COCCOC(=O)/C=C(\C)OC(=O)c1cc(Oc2ccc(C(F)(F)F)cc2Cl)ccc1[N+](=O)[O-]`, the Activity with Abutilon theophrasti [1] came out at 98%; in the experiment on Abutilon theophrasti [2] it was 100%; with Abutilon theophrasti [3] it was 100%; in the experiment with Digitaria sanguinalis [4] it was 35%; with Digitaria sanguinalis [5], 30%; in the experiment with Digitaria sanguinalis [6], 75%. The Activity is recorded as 20% in the experiment with Echinochloa crus-galli [7], 30% in the experiment on Echinochloa crus-galli [8] and 80% with Echinochloa crus-galli [9].
In the case of `CCOC(=O)/C=C(/OC(=O)c1cc(Oc2ccc(C(F)(F)F)cc2Cl)ccc1[N+](=O)[O-])C(F)(F)F`, the Activity in the experiment on Abutilon theophrasti [2] came out at 0%; with Abutilon theophrasti [3], 60%; in the experiment with Digitaria sanguinalis [4] it was 0%; in the experiment with Digitaria sanguinalis [6], 50%; in the experiment with Echinochloa crus-galli [8] it was 0%; in the experiment on Echinochloa crus-galli [9] it was 35%.
In the case of `CCOC(=O)/C=C(\C)OC(=O)c1cc(Oc2ccc(C(F)(F)F)cc2Cl)ccc1Cl`, the Activity in the experiment on Digitaria sanguinalis [4] is 20%; in the experiment on Digitaria sanguinalis [5], 10%; in the experiment on Digitaria sanguinalis [6] it was 25%; with Echinochloa crus-galli [7], 0%; with Echinochloa crus-galli [8], 20%; with Echinochloa crus-galli [9], 95%.
For `C/C(=C\C(=O)OC(C)(C)C)OC(=O)c1cc(Oc2ccc(C(F)(F)F)cc2Cl)ccc1[N+](=O)[O-]`, the Activity with Abutilon theophrasti [1] was 30%; in the experiment with Abutilon theophrasti [2], 50%; in the experiment with Abutilon theophrasti [3] it was 75%; in the experiment with Digitaria sanguinalis [4] it was 15%; in the experiment with Digitaria sanguinalis [5] it was 5%; in the experiment with Digitaria sanguinalis [6], 40%. Moreover, the Activity in the experiment on Echinochloa crus-galli [7] came to 5%; in the experiment with Echinochloa crus-galli [8], 30%; with Echinochloa crus-galli [9], 45%.
In the case of `C=CCOC(=O)/C=C(\C)OC(=O)c1cc(Oc2ccc(C(F)(F)F)cc2Cl)ccc1[N+](=O)[O-]`, the Activity in the experiment on Abutilon theophrasti [2] turned out to be 0%; with Abutilon theophrasti [3] it was 40%; with Digitaria sanguinalis [4] it was 5%; in the experiment with Digitaria sanguinalis [6], 35%; in the experiment with Echinochloa crus-galli [8], 5%; in the experiment with Echinochloa crus-galli [9], 25%.
`CCOC(=O)/C=C/COC(=O)c1cc(Oc2ccc(C(F)(F)F)cc2Cl)ccc1Cl`: the Activity in the experiment with Abutilon theophrasti [1] was determined as 98%; in the experiment on Abutilon theophrasti [2] it was 100%; with Abutilon theophrasti [3], 100%; in the experiment on Digitaria sanguinalis [4], 30%; with Digitaria sanguinalis [5], 20%; in the experiment with Digitaria sanguinalis [6] it was 70%. In addition, the figures for the Activity in the experiment on Echinochloa crus-galli [7], with Echinochloa crus-galli [8] and in the experiment with Echinochloa crus-galli [9] were 15%, 45% and 85%, respectively.

For the origin of these results see ChEMBL document CHEMBL3046106, “Synthesis and herbicidal activity of diphenyl ether derivatives containing unsaturated carboxylates” (J Agric Food Chem, 2011).
